Results: ChEMBL document CHEMBL1165950, “Design and synthesis of new potent anticancer pyrazoles with high FLT3 kinase inhibitory selectivity” (Bioorg Med Chem, 2010)

Assays:
Type in all cases: functional
MDA-MB-231 = assay: Cytotoxicity against human MDA-MB-231 cells assessed as cell growth at 0.001 uM after 48 hrs by sulforhodamine B assay; details: MDA-MB-231, 48 h, read-out: Activity
K562 = assay: Cytotoxicity against human K562 cells assessed as cell growth at 1 uM after 48 hrs by sulforhodamine B assay; details: K562, 48 h, read-out: Activity
SNB-75 = assay: Cytotoxicity against human SNB75 cells assessed as cell growth at 1 uM after 48 hrs by sulforhodamine B assay; details: SNB-75, 48 h, read-out: Activity
MOLT-4 = assay: Cytotoxicity against human MOLT4 cells assessed as cell growth at 0.01 uM after 48 hrs by sulforhodamine B assay; details: MOLT-4, 48 h, read-out: Activity
[1] = Cytotoxicity against human RPMI8266 cells assessed as cell growth at 0.01 uM after 48 hrs by sulforhodamine B assay; details: read-out: Activity
NCI-H322M = assay: Cytotoxicity against human NCI-H322M cells assessed as cell growth at 0.01 uM after 48 hrs by sulforhodamine B assay; details: read-out: Activity
NCI-H460 [2] = assay: Cytotoxicity against human NCI-H460 cells assessed as cell growth at 0.01 uM after 48 hrs by sulforhodamine B assay; details: NCI-H460, 48 h, read-out: Activity
HL-60(TB) [3] = assay: Growth inhibition of human HL-60(TB) cells after 48 hrs by sulforhodamine B assay; details: HL-60, 48 h
How it was run: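 NCI 60-cell SRB screen. Cells in RPMI 1640 with 5% FBS and 2 mM L-glutamine are preincubated 24 h, then exposed to five concentrations (10-fold or 1/2-log dilutions from DMSO stock) for 48 h at 37 °C. Suspension cells are fixed with 80% TCA (final 16%), and A515 is read. IC50 is taken as the concentration where [(Ti−Tz)/(C−Tz)]×100 = 50, i.e. 50% reduction in net protein increase.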

SF-539 = assay: Cytotoxicity against human SF539 cells assessed as cell growth at 0.01 uM after 48 hrs by sulforhodamine B assay; details: SF-539, 48 h, read-out: Activity
UACC-257 = assay: Cytotoxicity against human UACC257 cells assessed as cell growth at 0.01 uM after 48 hrs by sulforhodamine B assay; details: UACC-257, 48 h, read-out: Activity
SNB-19 = assay: Cytotoxicity against human SNB19 cells assessed as cell growth at 0.001 uM after 48 hrs by sulforhodamine B assay; details: SNB-19, 48 h, read-out: Activity
SK-OV-3 = assay: Cytotoxicity against human SKOV3 cells assessed as cell growth at 0.001 uM after 48 hrs by sulforhodamine B assay; details: SK-OV-3, 48 h, read-out: Activity
HOP-92 = assay: Growth inhibition of human HOP92 cells after 48 hrs by sulforhodamine B assay; details: HOP-92, 48 h
How it was run: (§1)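 NCI 60-cell screen, five-dose mode. Cells grown in RPMI 1640 with 5% FBS and 2 mM L-glutamine and plated at 5000-40,000 cells/well according to doubling time. After 24 h preincubation, a Tz plate was TCA-fixed. Five concentrations (10-fold or 1/2 log dilutions) were applied for 48 h at 37 °C. SRB staining read at 515 nm. IC50 taken from [(Ti-Tz)/(C-Tz)]×100 = 50.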

COLO 205 = assay: Growth inhibition of human COLO205 cells after 48 hrs by sulforhodamine B assay; details: COLO 205, 48 h
How it was run: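 NCI five-dose SRB assay in RPMI 1640 with 5% FBS and 2 mM L-glutamine. Cells were preincubated 24 h, then exposed 48 h at 37 °C to five concentrations (10-fold or half-log serial dilutions from DMSO stocks). TCA fixation, SRB staining, and absorbance at 515 nm followed. IC50 was taken where [(Ti−Tz)/(C−Tz)]×100 = 50, with Tz as time-zero cell density.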

SW-620 = assay: Growth inhibition of human SW620 cells after 48 hrs by sulforhodamine B assay; details: SW-620, 48 h; how it was run: as §1
LOX IMVI = assay: Growth inhibition of human LOXIMVI cells after 48 hrs by sulforhodamine B assay; how it was run: as §1
T47D = assay: Cytotoxicity against human T47D cells assessed as cell growth at 0.01 uM after 48 hrs by sulforhodamine B assay; details: read-out: Activity
PC-3 = assay: Growth inhibition of human PC3 cells after 48 hrs by sulforhodamine B assay; details: PC-3, 48 h; how it was run: as §1
HL-60(TB) [4] = assay: Cytotoxicity against human HL-60(TB) cells assessed as cell growth at 10 uM; details: read-out: Activity
How it was run: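 NCI 60-cell panel screen at a single concentration of 10 µM. Cells are grown in RPMI 1640 with 5% FBS and 2 mM L-glutamine and read by SRB protein staining at 515 nm. Percent growth is measured relative to time-zero and untreated controls; inhibition % is 100 minus growth %.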

UACC-62 = assay: Cytotoxicity against human UACC62 cells assessed as cell growth at 1 uM after 48 hrs by sulforhodamine B assay; details: UACC-62, 48 h, read-out: Activity
OVCAR-4 = assay: Cytotoxicity against human OVCAR4 cells assessed as cell growth at 1 uM after 48 hrs by sulforhodamine B assay; details: OVCAR-4, 48 h, read-out: Activity
SF-295 = assay: Cytotoxicity against human SF295 cells assessed as cell growth at 10 uM; details: read-out: Activity
How it was run: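 NCI-60 screen: cells grown in RPMI 1640 with 5% FBS and 2 mM L-glutamine, plated at 5000–40,000 cells/well according to doubling time, and preincubated 24 h at 37 °C, 5% CO2. The single 10 µM dose (DMSO stock) was added, then incubated 48 h. Cells were TCA-fixed and stained with 0.4% SRB, read at 515 nm, and growth % calculated against time-zero and control plates.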

EKVX = assay: Cytotoxicity against human EKVX cells assessed as cell growth at 10 uM after 48 hrs by sulforhodamine B assay; details: read-out: Activity
NCI-H460 [5] = assay: Cytotoxicity against human NCI-H460 cells assessed as cell growth at 10 uM after 48 hrs by sulforhodamine B assay; details: NCI-H460, 48 h, read-out: Activity
NCI/ADR-RES = assay: Cytotoxicity against human NCI/ADR-RES cells assessed as cell growth at 10 uM after 48 hrs by sulforhodamine B assay; details: read-out: Activity
[6] = read-out: LC50 (the source's name)

## Cc1cc(O)cc(-c2nn(CC#N)cc2-c2ccnc(-c3ccc(Oc4ccccc4)cc3)c2)c1
MDA-MB-231
  growth at 0.001 µM: 96%
K562
  growth at 1 µM: -13%
SNB-75
  growth at 1 µM: 30%
MOLT-4
  growth at 0.01 µM: 93%
[1]
  growth at 0.01 µM: 100%
NCI-H322M
  growth at 0.01 µM: 89%
NCI-H460 [2]
  growth at 0.01 µM: 100%
HL-60(TB) [3]
  GI50: 2.25 µM
  LC50: > 100 µM
  TGI: 5.94 µM
SF-539
  growth at 0.01 µM: 88%
UACC-257
  growth at 0.01 µM: 80%
SNB-19
  growth at 0.001 µM: 101%
SK-OV-3
  growth at 0.001 µM: 79%
HOP-92
  GI50: 1.59 µM
  TGI: 5.24 µM
HOP-92; [6]
  CC50: 39.5 µM
COLO 205
  GI50: 1.8 µM
  TGI: 3.26 µM
COLO 205; [6]
  CC50: 5.9 µM
SW-620
  GI50: 1.94 µM
  TGI: 4.33 µM
SW-620; [6]
  CC50: 9.63 µM
LOX IMVI
  GI50: 1.87 µM
  TGI: 3.39 µM
LOX IMVI; [6]
  CC50: 6.13 µM
T47D
  growth at 0.01 µM: 86%
PC-3
  GI50: 2.15 µM
  LC50 (concentration giving 50% net cell kill): 62 µM
  TGI: 7.37 µM
HL-60(TB) [4]
  growth at 10 µM: 44.3%
UACC-62
  growth at 1 µM: 33%
OVCAR-4
  growth at 1 µM: 21%
SF-295
  growth at 10 µM: 77.7%
EKVX
  growth at 10 µM: -41%
NCI-H460 [5]
  growth at 10 µM: -88%
NCI/ADR-RES
  growth at 10 µM: -52%
